Screening results: PubChem BioAssay, several laboratories
core dimer inh – HCV core protein dimerization inhibition. 300,000 tested, 0.33% active. inhibition, % at 5 µM. TR-FRET GST/Flag-core106 dimerization, 1536-well;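 active = inhibition above the mean of all tested compounds plus 3 SD, set per screening campaign, cut at about 45% in these data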
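System: GST/Flag-tagged HCV core106 proteins. Incubation: compound-protein-antibody incubation 4 h at 22.5 °C. Technique: HTRF with 340 nm excitation, 617/671 nm emission. Medium: KF-containing HEPES buffer, pH 7.45, DTT, CHAPS, BSA. Read-out: inhibition (%) from 671 over 617 nm ratio. Also added: Eu(K)-anti-GST 90 ng/mL plus XL665-anti-Flag 1 µg/mL.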
NadD inh – NadD (S. aureus) enzyme inhibition; AID 602399; 360,000 tested, 0.78% active; purified NadD enzyme, colorimetric absorbance read-out; inhibition, % at 20 µM; in the data active = inhibition above about 26%
Myeloid diff MLP – myeloid differentiation induction; 360,000 tested, 1% active; calls only at 10 µM; ER-HoxA9 myeloid progenitors, lysozyme-GFP differentiation, flow cytometry;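 active = normalized GFP-positive differentiation at or above the plate's own cutoff, the solvent-only control mean plus 3 SD; inconclusive = no clear call, values can overlap the other calls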;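 also: cells exposed to compound for four days before flow analysis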
PP5 inh – inhibitors of human protein phosphatase 5 (PP5); purified PP5c, OMFP substrate fluorescence; inhibition, % at 6.7 µM; 320,000 tested, 0.18% active; AID 1987;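 active = inhibition above the campaign's mean inhibition across all tested compounds plus 3 SD, cut at about 9.5% in these data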
Fh CTSL1 inh – cathepsin L1 inhibition, PFM18AAP counter-screen; 300,000 tested, 0.49% active; inhibition, % at 5.96 µM; AID 1906; recombinant F. hepatica cathepsin L1, Z-Leu-Arg-MCA fluorescence;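 active = inhibition above the mean of all tested compounds plus 3 SD, set per screening campaign, cut at about 17% in these data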
PP1 counter – counter-screen for PP5 inhibitors: inhibitors of human PP1-alpha; AID 2235; purified PP1alpha, OMFP fluorescence; P62136; 320,000 tested, 0.9% active; inhibition, % at 6.7 µM;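 active = inhibition above the mean inhibition of all tested compounds plus 3 SD, computed separately for each screening campaign, cut at about 15% in these data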
Target sequence (P62136 whole entry, looked up): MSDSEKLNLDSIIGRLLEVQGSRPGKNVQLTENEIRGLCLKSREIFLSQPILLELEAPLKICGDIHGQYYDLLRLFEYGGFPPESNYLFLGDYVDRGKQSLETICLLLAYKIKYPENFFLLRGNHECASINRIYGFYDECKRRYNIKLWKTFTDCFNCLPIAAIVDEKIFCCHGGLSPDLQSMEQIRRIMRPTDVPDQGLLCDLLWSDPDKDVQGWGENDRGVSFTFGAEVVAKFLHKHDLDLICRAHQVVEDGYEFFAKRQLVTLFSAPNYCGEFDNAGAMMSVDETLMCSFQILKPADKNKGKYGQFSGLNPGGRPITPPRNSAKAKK
A number is an active result; n = inactive; u = inconclusive; x = no result shown; + = active, no number. An excerpt weighted towards active compounds, which were near 3.1% of everything screened.

SMILES | core dimer inh | NadD inh | Myeloid diff MLP | PP5 inh | Fh CTSL1 inh | PP1 counter
CC(=O)N(/N=C1\Sc2ccccc2C1=O)c1ccccc1C | n | n | n | n | 87 | n
CCOc1ccc(CN2CCN(CC3CC3)CC2CCO)cc1 (centres undefined) | n | n | n | n | n | n
Cc1oc(=O)c(NC(=O)c2ccccc2)cc1C(=O)c1ccccc1 | n | n | n | n | 35 | n
Cc1ccc(-n2ncc(-c3n[nH]c(=S)o3)c2N)cc1C | x | n | n | x | x | x
O=C(CCl)Nc1cc(S(=O)(=O)N2CCCCCC2)ccc1Cl | n | n | n | n | 80 | n
Cn1c(SCC(=O)Nc2sc3c(c2C#N)CCC3)nnc1C1COc2ccccc2O1 (centres undefined) | n | n | n | n | n | n
O=C(Cc1ccccc1[N+](=O)[O-])NCCC1=CCCCC1 | n | n | + | n | n | n
CC(C)C(=O)Nc1ccc(N2CCOCC2)c(S(=O)(=O)Nc2ccccc2Cl)c1 | x | n | n | x | x | x
Cc1ccc(NC(=O)c2sccc2C)nc1 | n | n | n | n | n | n
CC(=O)c1ccc(OC(=O)C(CCS(C)(=O)=O)N2C(=O)c3ccccc3C2=O)cc1 (centres undefined) | n | n | n | n | n | n
CC1CC(=O)C2=C(C1)Nc1ccccc1N(C(=O)COc1ccccc1)C2c1ccco1 (centres undefined) | n | n | + | n | n | n
COc1ccc(C(=O)NC(C)c2ccccc2)cc1Br (centres undefined) | n | n | + | n | n | n
COc1ccc2c(c1)c(CC(=O)Nc1nnc(C3CC3)s1)c(C)n2C(=O)c1ccc(Cl)cc1 | n | n | n | n | n | 15
CC(NC(=O)CCl)c1ccc(Cl)c(Cl)c1 (centres undefined) | n | n | n | n | 23.0 | n
CCCN(CCC)CCCNC(=O)c1cc2cc3ccc(Cl)cc3nc2o1 | n | n | n | n | n | n
O=C(NN1C(=O)C2CC=C(Cl)CC2C1=O)c1ccncc1 (centres undefined) | 48.1 | n | n | n | n | n
CCCCn1c(N)c(N(CC)C(=O)CN2C(=O)NC(C)(c3ccccc3)C2=O)c(=O)[nH]c1=O (centres undefined) | n | n | n | n | n | n
COc1cc(-c2cc(-c3ccc(O)cc3)nc(N)c2C#N)ccc1O | n | n | n | n | n | n
O=C(COC(=O)c1ccc2c(c1)C(=O)N(Cc1ccncc1)C2=O)Nc1ccccc1[N+](=O)[O-] | 54 | n | n | n | n | n
N#C/C(N=Nc1ccccc1O)=N\Nc1ccccc1O | n | n | n | n | 33.6 | n
CC1(C)Cc2c(sc(NC(=O)COc3cccc4ccccc34)c2C#N)C(C)(C)N1 | n | n | x | n | n | 15.4
COCCNC(=O)NC(=O)CSc1nc(C)c(C)c(C)n1 | n | n | + | n | n | n
CCOc1ccc(NC(c2ccccc2)P(=O)(OC)OC)cc1 (centres undefined) | n | n | n | n | n | n
CN1/C(=C\C(=O)CSc2cccc[n+]2[O-])C(C)(C)c2ccccc21 | n | n | n | n | n | n
N#C/C(=C\C1=C(N2CCOCC2)C(=C\c2ccc(Cl)cc2)/CC1)C(=O)Nc1ccccc1F | n | n | + | n | n | n
SMILES | core dimer inh | NadD inh | Myeloid diff MLP | PP5 inh | Fh CTSL1 inh | PP1 counter
CN(CC(=O)Nc1c(Cl)cccc1Cl)C(=O)CNC(=O)c1ccc2ccccc2c1 | n | n | n | n | n | n
COc1ccccc1NC(=O)c1ccc(SCC(=O)NCc2ccccc2Cl)c([N+](=O)[O-])c1 | 53.2 | n | n | n | n | n
CCn1c2ccccc2c2cc(NC(=O)CSc3nnc(C4CC4)n3Cc3ccco3)ccc21 | n | 31.7 | n | n | n | n
CC(=O)N(/N=C1\Sc2ccccc2C1=O)c1ccc(C)cc1C | n | n | + | n | n | n
O=C1c2ccccc2C(=O)c2c1cccc2N1CCCC1 | n | n | n | n | n | n
CCN(Cc1ccccc1)C(c1ccc(C(F)(F)F)cc1)c1nnnn1C(C)(C)C (centres undefined) | n | n | n | n | n | 15.3
COc1cc(NC(=O)COc2cc(C)cc3oc(=O)cc(C)c23)cc(OC)c1OC | x | n | n | x | x | x
N#C/C(=C/C1=C(N2CCOCC2)C(=C/c2ccc(Cl)cc2Cl)/CC1)C(=O)Nc1ccccc1F | x | n | + | x | x | x
NS(=O)(=O)c1ccc(N=C2C(=O)Nc3ccccc32)cc1 | n | n | n | n | n | 16
COc1ccc(/C=C(/NC(=O)c2ccc(C)cc2)C(=O)NCc2ccncc2)cc1 | n | n | n | n | 20.8 | n
